ChEMBL document CHEMBL3580561, “Mitigation of Acetylcholine Esterase Activity in the 1,7-Diazacarbazole Series of Inhibitors of Checkpoint Kinase 1” (J Med Chem, 2015)

What was measured:
HT-29 [1] = assay: Cytotoxicity against human HT-29 cells assessed as 10-fold reduction of gemcitabine IC50 after 72 hrs by Isobologram assay; type: functional; conditions: HT-29, 72 h
How it was run: (§1)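 HT-29 cells exposed 72 h to a range of gemcitabine concentrations, alone or combined with a range of ChK1 inhibitor concentrations. Viability read by CellTiter-Glo luminescence. […] Synergy assessed by combination index or Bliss independence.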

[2] = Cmax in cynomolgus monkey at 2 mg/kg, po suspension at pH 6.5; type: ADME, organism-based, Macaca fascicularis; design: dose 2 mg/kg, route oral; conditions: in vivo
[3] = Volume of distribution at steady state in CD1 mouse at 1 mg/kg, iv solution at pH 4.5; type: ADME, organism-based; conditions: in vivo, read-out: Vdss
[4] = Clearance in cynomolgus monkey at 1 mg/kg, iv solution at pH 4.5; type: ADME, organism-based, Macaca fascicularis; conditions: in vivo
[5] = Plasma protein binding in Sprague-Dawley rat; type: ADME, cell-free; conditions: read-out: PPB (converted)
HT-29 [6] = assay: Cytotoxicity against human HT-29 cells assessed as 10-fold reduction of gemcitabine IC50 after 72 hrs by Isobologram assay relative to untreated control; type: functional
How it was run: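 HT-29 cells exposed 72 h to a range of gemcitabine hydrochloride concentrations, alone or combined with varying ChK1 inhibitor concentrations. Viability read by CellTiter-Glo luminescence. […] Synergy judged by combination index or Bliss independence analysis.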

[7] = Cmax in CD1 mouse at 5 mg/kg, po suspension at pH 6.5; type: ADME, organism-based; design: dose 5 mg/kg, route oral; conditions: in vivo
[8] = target: T1, Serine/threonine-protein kinase Chk1 (Homo sapiens, UniProt O14757); assay: Inhibition of human recombinant Chk1 using biotinylated AKT substrate after 30 mins by Alphascreen biochemical assay
T1 sequence (O14757 whole entry): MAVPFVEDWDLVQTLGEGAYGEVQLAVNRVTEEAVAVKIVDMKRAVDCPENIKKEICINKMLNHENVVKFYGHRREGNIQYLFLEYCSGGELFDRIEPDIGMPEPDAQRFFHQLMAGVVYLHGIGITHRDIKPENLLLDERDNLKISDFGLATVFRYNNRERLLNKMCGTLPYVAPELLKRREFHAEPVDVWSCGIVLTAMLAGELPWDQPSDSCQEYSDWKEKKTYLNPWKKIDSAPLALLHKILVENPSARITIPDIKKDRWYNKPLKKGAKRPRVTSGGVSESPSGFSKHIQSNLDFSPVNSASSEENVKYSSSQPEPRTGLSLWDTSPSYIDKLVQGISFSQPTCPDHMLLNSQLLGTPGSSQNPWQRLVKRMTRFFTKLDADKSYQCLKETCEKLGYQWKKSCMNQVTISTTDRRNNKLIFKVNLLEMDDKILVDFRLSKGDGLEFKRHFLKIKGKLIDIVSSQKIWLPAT

[9] = Clearance in CD1 mouse at 1 mg/kg, iv solution at pH 4.5; type: ADME, organism-based; conditions: in vivo
[10] = Clearance in Beagle dog at 1 mg/kg, iv solution at pH 4.5; type: ADME, organism-based, Canis lupus familiaris; conditions: in vivo
[11] = Volume of distribution at steady state in Beagle dog at 1 mg/kg, iv solution at pH 4.5; type: ADME, organism-based, Canis lupus familiaris; conditions: in vivo, read-out: Vdss
[12] = target: T1, Serine/threonine-protein kinase Chk1; assay: Inhibition of CHK1 in human HT29 cells assessed as phosphorylation of histone H3 after 24 hrs by checkpoint abrogation cellular assay; type: cell-based, HT-29
HT-29 [13] = assay: Potentiation of 60 mg/kg gemcitabine-induced anticancer activity in human HT-29 cells xenografted in po treated mouse assessed as increase in gammaH2AX by Western blot analysis; type: functional, organism-based
How it was run: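 HT-29 xenograft mice (n=4 per randomized group) got gemcitabine 60 mg/kg or saline. After 24 h they received an oral inhibitor dose in MCT (0.5% methylcellulose/0.2% Tween 80) or vehicle. Tumors were excised 16 h later, flash-frozen and lysed. Western blots (25 μg/lane) were probed for pS139 H2AX and total H2AX with IR-dye detection. The γH2AX:total ratio is expressed as fold-change from the gemcitabine-only group mean.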

HT-29 [14] = assay: Potentiation of gemcitabine-induced anticancer activity in human HT-29 cells xenografted in po treated NCr nude mouse assessed as reduction in tumor volume measured after five cycles with 120 mg/kg, ip gemcitabine at five day intervals; type: functional, organism-based
How it was run: (§2)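 NCr nude mice aged 8–12 weeks were inoculated with 5×10^6 HT-29 cells in HEPES-buffered saline:Matrigel 50:50. At 125–250 mm³, tumors were split into volume-matched cohorts (n=5 or 10). Gemcitabine in saline was given i.p., and the inhibitor as an MCT suspension by oral gavage 24 h later. Tumor volume and body weight were monitored. %TGI was derived by linear mixed-effect modeling, with two-way ANOVA/Tukey for p-values.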

Mus musculus [15] = assay: Toxicity in human HT-29 cells xenografted in NCr nude mouse assessed as body weight change measured after five cycles with 120 mg/kg, ip gemcitabine at five day intervals at 50 mg/kg, po; type: organism-based; conditions: in vivo; how it was run: as §2
[16] = AUC in cynomolgus monkey at 2 mg/kg, po suspension at pH 6.5; type: ADME, organism-based, Macaca fascicularis; conditions: in vivo
[17] = Cmax in Sprague-Dawley rat at 5 mg/kg, po suspension at pH 6.5; type: ADME, organism-based; design: dose 5 mg/kg, route oral; conditions: in vivo
[18] = AUC in Sprague-Dawley rat at 5 mg/kg, po suspension at pH 6.5; type: ADME, organism-based; conditions: in vivo
[19] = Plasma protein binding in cynomolgus monkey; type: ADME, cell-free, Macaca fascicularis; conditions: read-out: PPB (converted)
Acetylcholinesterase = Acetylcholinesterase (Homo sapiens, UniProt P22303); assay: Inhibition of human acetylcholine esterase by horseradish peroxidase-coupled fluorescence assay
Chain of Acetylcholinesterase (P22303 whole entry): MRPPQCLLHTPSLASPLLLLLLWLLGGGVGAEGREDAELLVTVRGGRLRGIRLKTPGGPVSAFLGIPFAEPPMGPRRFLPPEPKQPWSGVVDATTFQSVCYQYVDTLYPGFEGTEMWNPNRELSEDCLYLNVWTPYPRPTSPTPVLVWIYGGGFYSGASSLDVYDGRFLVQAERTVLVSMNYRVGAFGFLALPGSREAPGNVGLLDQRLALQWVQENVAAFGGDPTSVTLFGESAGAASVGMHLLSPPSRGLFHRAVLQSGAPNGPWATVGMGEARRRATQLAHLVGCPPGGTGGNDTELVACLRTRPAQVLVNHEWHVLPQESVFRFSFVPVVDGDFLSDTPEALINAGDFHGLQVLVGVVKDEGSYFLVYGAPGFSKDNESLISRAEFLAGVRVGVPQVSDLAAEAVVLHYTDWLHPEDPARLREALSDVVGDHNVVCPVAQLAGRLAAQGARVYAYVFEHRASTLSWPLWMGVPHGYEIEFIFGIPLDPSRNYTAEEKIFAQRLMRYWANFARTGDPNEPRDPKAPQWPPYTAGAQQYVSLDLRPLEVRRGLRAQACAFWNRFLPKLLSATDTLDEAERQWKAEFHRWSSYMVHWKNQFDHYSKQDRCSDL
How it was run: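 Human AChE at 0.006 U/ml, with 0.25 μM acetylcholine chloride, 0.06 U/ml choline oxidase, 0.05 U/ml horseradish peroxidase and 200 μM Amplex Red, in proprietary buffer with test compound. Incubated 30 min at 25 °C. Fluorescence read.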

[20] = Oral bioavailability in Sprague-Dawley rat at 5 mg/kg suspension at pH 6.5; type: ADME, organism-based; conditions: in vivo
[21] = Volume of distribution at steady state in cynomolgus monkey at 1 mg/kg, iv solution at pH 4.5; type: ADME, organism-based, Macaca fascicularis; conditions: in vivo, read-out: Vdss
[22] = Plasma protein binding in CD1 mouse; type: ADME, cell-free; conditions: read-out: PPB (converted)
[23] = Cmax in Beagle dog at 2 mg/kg, po suspension at pH 6.5; type: ADME, organism-based, Canis lupus familiaris; design: dose 2 mg/kg, route oral; conditions: in vivo
HT-29 [24] = assay: Cytotoxicity against human HT-29 cells after 72 hrs by CellTiter-Glo luminescent assay; type: functional; conditions: HT-29, 72 h; how it was run: as §1
[25] = Plasma protein binding in Beagle dog; type: ADME, cell-free, Canis lupus familiaris; conditions: read-out: PPB (converted)
[26] = Clearance in Sprague-Dawley rat at 1 mg/kg, iv solution at pH 4.5; type: ADME, organism-based; conditions: in vivo
[27] = Oral bioavailability in cynomolgus monkey at 2 mg/kg suspension at pH 6.5; type: ADME, organism-based, Macaca fascicularis; conditions: in vivo
[28] = (§3) AUC in CD1 mouse at 5 mg/kg, po suspension at pH 6.5; type: ADME, organism-based; conditions: CD1, mouse, in vivo, 5 mg/kg, pH 6.5
[29] = Volume of distribution at steady state in Sprague-Dawley rat at 1 mg/kg, iv solution at pH 4.5; type: ADME, organism-based; conditions: in vivo, read-out: Vdss
[30] = Oral bioavailability in Beagle dog at 2 mg/kg suspension at pH 6.5; type: ADME, organism-based, Canis lupus familiaris; conditions: in vivo
[31] = (§4) Oral bioavailability in CD1 mouse at 5 mg/kg suspension at pH 6.5; type: ADME, organism-based; conditions: CD1, mouse, in vivo, 5 mg/kg, pH 6.5
[32] = AUC in Beagle dog at 2 mg/kg, po suspension at pH 6.5; type: ADME, organism-based, Canis lupus familiaris; conditions: in vivo
Mus musculus [33] = assay: Toxicity in human HT-29 cells xenografted in NCr nude mouse assessed as body weight change measured after four cycles with 60 mg/kg, ip gemcitabine at four day intervals at 50 mg/kg, po; type: organism-based; conditions: in vivo; how it was run: as §2
HT-29 [34] = assay: Potentiation of gemcitabine-induced anticancer activity in human HT-29 cells xenografted in NCr nude mouse assessed as reduction in tumor volume measured after four cycles with 60 mg/kg, ip gemcitabine at four day intervals at 50 mg/kg, po; type: functional; design: scale not given: the % may be the effect or the level left
How it was run: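 NCr nude mice, 8–12 weeks old, inoculated with 5×10^6 HT-29 cells in HEPES-buffered saline:Matrigel 50:50. Volume-matched cohorts formed at 125–250 mm³. Gemcitabine 60 mg/kg given i.p. in saline. Inhibitor given orally in 0.5% methylcellulose/0.2% Tween 80 suspension 24 h later. Four cycles at four-day intervals. Tumor volume monitored. %TGI by linear mixed-effect modeling; two-way ANOVA with Tukey test.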

Mus musculus [35] = assay: as §3; type: ADME, organism-based; conditions: mouse, in vivo, pH 6.5, 5 mg/kg
HT-29 [36] = assay: Potentiation of gemcitabine-induced anticancer activity in human HT-29 cells xenografted in po treated NCr nude mouse assessed as reduction in tumor volume measured after four cycles with 60 mg/kg, ip gemcitabine at four day intervals; type: functional, organism-based; how it was run: as §2
Mus musculus [37] = assay: as §4; type: ADME, organism-based; conditions: mouse, in vivo, pH 6.5, 5 mg/kg

Compound | EC10 (HT-29 [1]) [µM] | Cmax [2] [µM] | Vd [3] [L/kg] | clearance [4] [L/h/kg] | fraction unbound [5] | fold change (FC) (HT-29 [6]) | Cmax [7] [µM] | IC50 [8] [µM] | clearance [10] [L/h/kg] | Vd [11] [L/kg] | EC50 [12] [µM] | Activity (HT-29 [13]) | AUC [16] [nM·h] | Cmax [17] [µM] | AUC [18] [nM·h] | fraction unbound [19] | IC50 (Acetylcholinesterase) [µM] | bioavailability [20] [%] | Vd [21] [L/kg] | fraction unbound [22] | further results
N#Cc1cc2c(cn1)[nH]c1ncc(-c3ccc(CN4CCCCC4)cc3)cc12 | 0.01 | 0.044 | 6.57 | 2.75 | 0.047 | 870 | 0.386 | 0.001 | 7.08 | 23.4 | 0.0532 | Dose-dependent effect | 869 | 0.52 | 6190 | 0.117 | 0.333 | 67.4 | 25.7 | 0.05 | clearance [9]: 3.35 L/h/kg; Activity (HT-29 [14]): Dose-dependent effect; Activity (Mus musculus [15]): Non-toxic; Cmax [23]: 0.021 µM; GI50 (HT-29 [24]): 8.7 µM; fraction unbound [25]: 0.132; clearance [26]: 1.48 L/h/kg; bioavailability [27]: 43.8%; AUC [28]: 2680 nM·h; Vd [29]: 6.35 L/kg; bioavailability [30]: 13.1%; bioavailability [31]: 86.5%; AUC [32]: 101 nM·h
N#Cc1cc2c(cn1)[nH]c1ncc(-c3ccc(CN4CCC5(CC4)COC5)cc3)cc12 | 0.016 | 0.086 | 7.33 | 1.85 | 0.025 | > 156 | 0.191 | 0.0025 | 0.654 | 9.63 | 0.0728 | Dose-dependent effect | 910 | 1.1 | 8630 | 0.049 | 2.42 | 116 | 17.1 | 0.038 | Activity (Mus musculus [33]): Non-toxic; Activity (HT-29 [34]): 111%; Cmax [23]: 0.2 µM; GI50 (HT-29 [24]): > 2.5 µM; fraction unbound [25]: 0.052; clearance [26]: 1.65 L/h/kg; bioavailability [27]: 34%; AUC (Mus musculus [35]): 1330 nM·h; Vd [29]: 7.55 L/kg; Activity (HT-29 [36]): Dose-dependent effect; bioavailability [30]: 46.7%; F (Mus musculus [37]): 48.5%; AUC [32]: 3510 nM·h
